Assay [1] concerns the target Aldo-keto reductase family 1 member A1 (Rattus norvegicus, UniProt P51635). Briefly: Inhibition of rat kidney ALR1 using sodium D-glucuronate as substrate preincubated for 10 mins followed by substrate addition measured for 4 mins. In short, it runs like this:
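ALR1 assay run at 37 °C in 1 mL containing 0.12 mM NADPH, 0.1 M sodium phosphate pH 7.2 and enzyme extract. The mixture was preincubated 10 min, then 20 mM sodium D-glucuronate was added and the reaction monitored for 4 min. The nonenzymatic NADPH oxidation rate without substrate was subtracted. Triplicates at ≥3 concentrations in the 20–80% inhibition range were used to build dose-response curves for IC50.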

Assay [2] deals with Aldo-keto reductase family 1 member B1 (Rattus norvegicus, UniProt P07943). Briefly: Inhibition of rat lenses ALR2 using DL-glyceraldehyde as substrate preincubated for 10 mins followed by substrate addition measured for 4 mins. In short, it runs like this: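 ALR2 assay run at 30 °C in 1 mL containing 0.10 mM NADPH, 0.1 M sodium phosphate pH 6.2 and enzyme extract. The mixture was preincubated 10 min, then 10 mM DL-glyceraldehyde was added and NADPH oxidation followed for 4 min. Compounds were in DMSO diluted with water. Substrate-free blank rates were subtracted.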

Assay [3] is filed under the species Rattus norvegicus. Kind of assay: Selectivity index, ratio of IC50 for rat kidney ALR1 to IC50 for rat lenses ALR2.
Assay [4] is described as follows: Antidiabetic activity in STZ-induced diabetic Sprague-Dawley rat model assessed as delay in progression of cataract at 5 to 50 uM/kg, po administered for 8 weeks measured every week during compound dosing by slit-lamp microscopy. The format is functional, organism-based. In short, it runs like this:
(§1)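 Diabetes was induced in rats by a single i.p. injection of streptozotocin, 35 mg/kg in 0.1 M citrate buffer pH 4.5. Animals with fasting blood glucose >150 mg/dl at 72 h were included. Treatment was given p.o. daily for 8 weeks as a suspension in 2% Tween 80 in saline. Diabetic controls received vehicle only. Lenses were dissected at sacrifice after 8 weeks.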

Assay [5] can be described thus: Antidiabetic activity in STZ-induced diabetic Sprague-Dawley rat model assessed as blood glucose level at 5 uM/kg, po administered for 8 weeks measured every week during compound dosing (reference value: 261.53 +/- 53 mg/dl). In kind it is functional, organism-based. In short, it runs like this:
as §1

Assay [6] in a line: Antidiabetic activity in STZ-induced diabetic Sprague-Dawley rat model assessed as aldose reductase activity at 5 uM//kg, po administered for 8 weeks (reference value: 44.66 +/- 2.7 U). The format is functional, organism-based. In short, it runs like this:
as §1

The nature of assay [7]: Antidiabetic activity in STZ-induced diabetic Sprague-Dawley rat model assessed as blood glucose level at 50 uM/kg, po administered for 8 weeks measured every week during compound dosing (reference value: 261.53 +/- 53 mg/dl). In kind it is functional, organism-based. The essentials:
as §1

The nature of assay [8]: Antidiabetic activity in STZ-induced diabetic Sprague-Dawley rat model assessed as decrease in sorbitol level in lenses at 5 to 50 uM/kg, po administered for 8 weeks. The format is functional, organism-based. The essentials:
as §1

The nature of assay [9]: Antidiabetic activity in STZ-induced diabetic Sprague-Dawley rat model assessed as effect on body weight at 5 uM/kg, po administered for 8 weeks (reference value: 186 +/- 6.91 g). In kind it is functional, organism-based. In short, it runs like this:
as §1

A short description of assay [10]: Antidiabetic activity in STZ-induced diabetic Sprague-Dawley rat model assessed as decrease in fructose level in lenses at 5 to 50 uM/kg, po administered for 8 weeks. In kind it is functional, organism-based. In short, it runs like this:
as §1

Assay [11] deals with Rattus norvegicus. Briefly: Antidiabetic activity in po dosed STZ-induced diabetic Sprague-Dawley rat model assessed as decrease in aldose reductase activity administered for 8 weeks. In kind it is functional, organism-based. The essentials: as §1
Assay [12] in a line: Antidiabetic activity in STZ-induced diabetic Sprague-Dawley rat model assessed as effect on body weight at 50 uM/kg, po administered for 8 weeks (reference value: 186 +/- 6.91 g). In kind it is functional, organism-based. The essentials: as §1
Assay [13] can be described thus: Antidiabetic activity in STZ-induced diabetic Sprague-Dawley rat model assessed as aldose reductase activity at 50 uM//kg, po administered for 8 weeks (reference value: 44.66 +/- 2.7 U). In kind it is functional, organism-based. In short, it runs like this:
as §1

Activity calls are given as the source filed them. The rule behind the calls is not given here.

Sequence of Aldo-keto reductase family 1 member A1 (P51635 whole entry, looked up): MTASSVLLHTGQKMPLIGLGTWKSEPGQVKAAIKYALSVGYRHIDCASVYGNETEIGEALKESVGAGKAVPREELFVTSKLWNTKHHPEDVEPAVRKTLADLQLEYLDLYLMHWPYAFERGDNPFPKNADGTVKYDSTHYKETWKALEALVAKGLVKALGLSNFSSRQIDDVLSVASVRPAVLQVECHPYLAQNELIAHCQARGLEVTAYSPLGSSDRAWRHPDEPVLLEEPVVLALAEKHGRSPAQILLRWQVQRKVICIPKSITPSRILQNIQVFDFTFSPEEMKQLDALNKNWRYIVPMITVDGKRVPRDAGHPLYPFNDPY

On to `O=C(C1=Cc2ccccc2OC1)N1CCC[C@H]1c1ncc(-c2ccc(Cl)cc2)[nH]1`, for which the concentration for half-maximal inhibition (IC50) stood at 3880 nM in assay [1] and 337 nM in assay [2]. Besides, the Ratio IC50 in the assay listed under Rattus norvegicus [3] was 11.5.
For the compound `COc1cccc2c1OCC(C(=O)NCc1ncc(-c3ccc(F)cc3)[nH]1)=C2`, the IC50 is 1620 nM in [1] and 71 nM in assay [2]. The Ratio IC50 in the assay listed under Rattus norvegicus [3] turned out to be 22.8.
Taken in the same sequence, the figures for `CC(C)[C@H](NC(=O)C1=Cc2ccccc2OC1)c1ncc(-c2ccc(Br)cc2)[nH]1` were 2280 nM, 220 nM and 10.3.
On to `O=C(NCc1ncc(-c2ccccc2)[nH]1)C1=Cc2ccccc2OC1`, for which the results for the IC50 in assay [1] and in assay [2] were 5190 nM and 2120 nM, respectively. The Ratio IC50 in the assay filed under Rattus norvegicus [3] was determined as 2.48.
As for `COc1cccc2c1OCC(C(=O)N1CCC[C@H]1c1ncc(-c3ccc(Cl)cc3)[nH]1)=C2`, the result in [4], in assay [8] and in assay [10] was Active. Also, the Activity was 139 mg/dL in assay [5]; 41.3 U in assay [6]; 130 mg/dL in assay [7]; 309 g in [9]; “Dose-dependent effect” in the assay with Rattus norvegicus [11]; 320 g in assay [12]. The Activity in assay [13] came to 39.5 U. The half-maximal inhibitory concentration (IC50) was found to be 3420 nM in assay [1] and 31 nM in [2]. For the same compound, the Ratio IC50 in the assay filed under Rattus norvegicus [3] was 110.
As for `COc1ccc(-c2cnc(CNC(=O)C3=Cc4ccccc4OC3)[nH]2)cc1`, the IC50 in assay [1] worked out at 2540 nM; in assay [2], 275 nM. Besides, the Ratio IC50 in the assay listed under Rattus norvegicus [3] is 9.22.
Taken in the same sequence, the figures for `COc1cccc2c1OCC(C(=O)N1CCC[C@H]1c1ncc(-c3cccnc3)[nH]1)=C2` were 1420 nM, 146 nM and 9.71.
Turning to `COc1cccc2c1OCC(C(=O)N[C@H](c1ncc(-c3ccc(Br)cc3)[nH]1)C(C)C)=C2`, the IC50 in assay [1] is 3410 nM; in assay [2], 771 nM. In addition, the Ratio IC50 in the assay filed under Rattus norvegicus [3] amounted to 4.42.
Taken in the same sequence, the figures for `O=C(NCc1ncc(-c2ccc(Br)cc2)[nH]1)C1=Cc2ccccc2OC1` were 3380 nM, 732 nM and 4.61.
Taken in the same sequence, the figures for `O=C(C1=Cc2ccccc2OC1)N1CCC[C@H]1c1ncc(-c2ccccc2)[nH]1` were 5720 nM, 3670 nM and 1.55.
For the compound `COc1cccc2c1OCC(C(=O)N[C@H](c1ncc(-c3ccccc3)[nH]1)C(C)C)=C2`, the figures for the IC50 in assay [1] and in [2] were 4870 nM and 1000 nM, respectively. The Ratio IC50 in the assay listed under Rattus norvegicus [3] is 4.87.
Take `COc1ccc(-c2cnc(CNC(=O)C3=Cc4cccc(OC)c4OC3)[nH]2)cc1`: the IC50 worked out at 1310 nM in [1] and 899 nM in [2]. Further, the Ratio IC50 in the assay listed under Rattus norvegicus [3] amounted to 1.45.
For the compound `CC(C)[C@H](NC(=O)C1=Cc2ccccc2OC1)c1ncc(-c2ccccc2)[nH]1`, the IC50 in [1] was found to be 9410 nM; in assay [2], 4290 nM. The Ratio IC50 in the assay listed under Rattus norvegicus [3] amounted to 2.19.
In the case of `O=C(NCc1ncc(-c2ccc(Cl)cc2)[nH]1)C1=Cc2ccccc2OC1`, the values for the IC50 in assay [1] and in [2] were 2420 nM and 114 nM, respectively. In the assay filed under Rattus norvegicus [3], the Ratio IC50 is 21.2.
Turning to `O=C1NC(=O)[C@@]2(CCOc3ccc(F)cc32)N1`, in assay [13], the Activity came out at 39 U.
In the case of `COc1cccc2c1OCC(C(=O)NCc1ncc(-c3ccccc3)[nH]1)=C2`, the IC50 in assay [1] turned out to be 1210 nM; in assay [2], 731 nM. Moreover, in the assay filed under Rattus norvegicus [3], the Ratio IC50 was determined as 1.66.
Turning to `NC(=O)[C@@H]1C[C@]2(NC(=O)NC2=O)c2cc(F)ccc2O1`, the Activity in assay [13] turned out to be 36.3 U.
Take `COc1cccc2c1OCC(C(=O)N1CCC[C@H]1c1ncc(-c3ccccc3)[nH]1)=C2`: the IC50 in [1] is 1830 nM; in [2], 3070 nM. Also, in the assay listed under Rattus norvegicus [3], the Ratio IC50 was found to be 0.596.
With `COc1cccc2c1OCC(C(=O)NCc1ncc(-c3ccc(Cl)cc3)[nH]1)=C2`, the IC50 turned out to be 1440 nM in assay [1] and 65 nM in assay [2]. Moreover, in the assay listed under Rattus norvegicus [3], the Ratio IC50 turned out to be 22.2.
Turning to `O=C(NCc1ncc(-c2ccc(F)cc2)[nH]1)C1=Cc2ccccc2OC1`, the IC50 in assay [1] amounted to 1840 nM; in [2] it was 420 nM. In addition, the Ratio IC50 in the assay listed under Rattus norvegicus [3] worked out at 4.38.
On the same counts, the results for `COc1cccc2c1OCC(C(=O)NCc1ncc(-c3ccc(Br)cc3)[nH]1)=C2` are 1560 nM, 91 nM and 17.1.
Taken in the same sequence, the figures for `O=C(C1=Cc2ccccc2OC1)N1CCC[C@H]1c1ncc(-c2cccnc2)[nH]1` were 2430 nM, 222 nM and 10.9.

The values above are taken from ChEMBL document CHEMBL3875167, “Design and synthesis of chiral 2H-chromene-N-imidazolo-amino acid conjugates as aldose reductase inhibitors” (Eur J Med Chem, 2016).
